Assay results: ChEMBL document CHEMBL3763151, “Antinociceptive Grayanoids from the Roots of Rhododendron molle” (J Nat Prod, 2015)
Activity calls are given as the source filed them.

Key:
[1] = system: Mus musculus; test: Antinociceptive activity in ip dosed Kunming mouse model of acute pain assessed as inhibition of acetic acid-induced writhes administered 30 mins prior to acetic acid challenge measured for 30 mins; type: functional; conditions: for ED50: read-out: ID50 (the source's name)
In short: (§1)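 Acetic acid-induced writhing in mice after ip dosing, with a vehicle-injected group for comparison. Reported as mean ± SEM of 12 mice per group. Significance vs vehicle by one-way ANOVA followed by Bonferroni test.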

[2] = system: Mus musculus; test: Antinociceptive activity in Kunming mouse model of acute pain assessed as inhibition of acetic acid-induced writhes at 0.8 mg/kg, ip administered 30 mins prior to acetic acid challenge measured for 30 mins in presence of nonselective opioid antagonist naloxone; type: functional, organism-based
[3] = system: Mus musculus; test: Antinociceptive activity in Kunming mouse model of formalin-induced pain assessed as reduction of time spent in licking in phase 1 at 2 mg/kg, ip administered 30 mins before formalin injection measured for 5 mins; type: functional, organism-based
In short: (§2)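 Formalin test scored in phase I and phase II after ip dosing, against a vehicle group (n = 10). Control drugs used: morphine and ibuprofen. Data are mean ± SEM. Significance vs vehicle by one-way ANOVA followed by Bonferroni test.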

[4] = system: Mus musculus; test: Antinociceptive activity in Kunming mouse model of formalin-induced pain assessed as reduction of time spent in licking in phase 2 at 2 mg/kg, ip administered 30 mins before formalin injection measured after 15 mins up to 30 mins; type: functional, organism-based; in short: as §2
[5] = system: Mus musculus; test: Antinociceptive activity in Kunming mouse model of acute pain assessed as inhibition of acetic acid-induced writhes at 5 mg/kg, ip administered 30 mins prior to acetic acid challenge measured for 30 mins; type: functional, organism-based
In short: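 Acute-pain model in mice: compounds given ip, and writhing counted against vehicle-injected mice.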

[6] = system: Mus musculus; test: Antinociceptive activity in Kunming mouse model of acute pain assessed as inhibition of acetic acid-induced writhes at 0.08 mg/kg, ip administered 30 mins prior to acetic acid challenge measured for 30 mins relative to control; type: functional; in short: as §1
[7] = system: Mus musculus; test: Antinociceptive activity in Kunming mouse model of STZ-induced diabetic neuropathy pain assessed as increase in paw withdrawal mechanical threshold at 50 mg/kg, po; type: functional, organism-based
In short: (§3)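 Streptozotocin-diabetic mice with mechanical hyperalgesia were dosed orally (n = 8), with vehicle and gabapentin groups for comparison. Data are mean ± SEM. Significance vs vehicle by one-way ANOVA followed by Bonferroni test.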

[8] = system: Mus musculus; test: Antinociceptive activity in Kunming mouse model of formalin-induced pain assessed as reduction of time spent in licking in phase 2 at 60 mg/kg, ip administered 30 mins before formalin injection measured after 15 mins up to 30 mins; type: functional, organism-based
In short: (§4)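 Formalin test in mice with phases I and II scored separately. Compounds given ip, n = 10 per group. Data are mean ± SEM, compared with the vehicle group by one-way ANOVA followed by the Bonferroni test.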

[9] = system: Mus musculus; test: Antinociceptive activity in Kunming mouse model of formalin-induced pain assessed as reduction of time spent in licking in phase 1 at 60 mg/kg, ip administered 30 mins before formalin injection measured for 5 mins; type: functional, organism-based; in short: as §4
[10] = system: Mus musculus; test: Antinociceptive activity in po dosed Kunming mouse model of STZ-induced diabetic neuropathy pain assessed as complete reversal of mechanical hyperalgesia; type: functional, organism-based; in short: as §3
[11] = system: Mus musculus; test: Antinociceptive activity in Kunming mouse model of acute pain assessed as inhibition of acetic acid-induced writhes at 0.08 mg/kg, ip administered 30 mins prior to acetic acid challenge measured for 30 mins in presence of nonselective opioid antagonist naloxone; type: functional, organism-based
[12] = system: Mus musculus; test: Antinociceptive activity in ip dosed Kunming mouse model of formalin-induced pain assessed as reduction of time spent in licking in phase 1 administered 30 mins before formalin injection measured for 5 mins; type: functional, organism-based; in short: as §2
[13] = system: Mus musculus; test: Antinociceptive activity in ip dosed Kunming mouse model of formalin-induced pain assessed as reduction of time spent in licking in phase 2 administered 30 mins before formalin injection measured for 15 to 30 mins; type: functional, organism-based; in short: as §2
[14] = system: Mus musculus; test: Toxicity in ip dosed Kunming mouse by Karber's method; type: organism-based; conditions: in vivo
[15] = system: Mus musculus; test: Antinociceptive activity in Kunming mouse model of STZ-induced diabetic neuropathy pain assessed as increase in paw withdrawal mechanical threshold at 0.2 to 0.4 mg/kg, po relative to gabapentin; type: functional; in short: as §3
[16] = Selectivity index, ratio of LD50 for toxicity in Kunming mouse to ID50 for antinociceptive activity in Kunming mouse model of acute pain; type: organism-based; conditions: in vivo, read-out: Selectivity Index
[17] = system: Mus musculus; test: Antinociceptive activity in Kunming mouse assessed as increase in licking latency time at 0.08 mg/kg, ip by hot plate test; type: functional, organism-based
[18] = system: Mus musculus; test: Antinociceptive activity in Kunming mouse assessed as increase in licking latency time at 0.02 to 0.08 mg/kg, ip by hot plate test; type: functional, organism-based

With CN1CC[C@]23c4c5ccc(O)c4O[C@H]2[C@@H](O)C=C[C@H]3[C@H]1C5 [MORPHINE] as the compound, how does the ED50 [1] read?
The ED50 was 0.343 mg/kg.

What about the inhibition [2] of the same compound?
Its inhibition is “inactive”.

And the Activity [3]?
Its Activity is “Active”.

And the Activity [4]?
The Activity was “Active”.

Which inhibition [5] does the source give for C=C1[C@@H]2[C@H](O)[C@H](O)C(C)(C)[C@@]2(O)[C@H](O)C[C@]23C=C(C)[C@H](CC[C@@H]12)[C@H]3O here?
Its inhibition is “inactive”.

With C=C1[C@@H]2CC[C@@H]3[C@@H](O)[C@@]2(C[C@@H](O)[C@@]2(O)[C@H]1C[C@H](O)C2(C)C)C[C@@]3(C)O as the compound, how does the inhibition [5] read?
Its inhibition is “Active”.

For C=C1[C@@H]2CC[C@@H]3C[C@@]2(C[C@@H](O)[C@@]2(O)[C@@H]1[C@H](O)[C@H](O)C2(C)C)C[C@@]3(C)O, which inhibition [5] is on record?
Its inhibition is “Active”.

Which inhibition [5] does the source give for CC1(C)[C@H]2O[C@H]2[C@H]2[C@](C)(O)[C@@H]3C[C@@H](O)[C@@H]4[C@@H](O)[C@@]3(C[C@@H](O)[C@@]21O)C[C@@]4(C)O here?
The inhibition was “Active”.

For CC1(C)[C@@H](O)C[C@H]2[C@](C)(O)[C@@H]3CC[C@@H]4[C@@H](O)[C@@]3(C[C@@H](O)[C@@]21O)C[C@@]4(C)O [GRAYANOTOXIN III], which inhibition in vivo at 0.08 mg/kg [6] is on record?
Its inhibition in vivo at 0.08 mg/kg is 55.6%.

With NCC1(CC(=O)O)CCCCC1 as the compound, how does the Activity [7] read?
The Activity was “Active”.

With CC1=C2CC[C@@H]3[C@@H](O)[C@@]2(C[C@@H](O)[C@@]2(O)[C@H]1[C@@H](O)[C@H](O)C2(C)C)C[C@@]3(C)O as the compound, how does the inhibition [5] read?
The inhibition was “inactive”.

For CC1(C)[C@@H](O)[C@@H](O)[C@@H]2[C@@](C)(O)[C@@H]3CC[C@@H]4[C@@H](O)[C@@]3(C[C@@H](O)[C@@]21O)C[C@@]4(C)O, which inhibition [5] is on record?
Its inhibition is “Active”.

For CC1(C)[C@@H](O[C@@H]2O[C@H](CO)[C@@H](O)[C@H](O)[C@H]2O)[C@@H](O)[C@H]2[C@](C)(O)[C@@H]3CC[C@@H]4[C@@H](O)[C@@]3(C[C@@H](O)[C@@]21O)C[C@@]4(C)O, which inhibition [5] is on record?
Its inhibition is “inactive”.

For C=C1[C@@H]2[C@@H](O)[C@H](O[C@@H]3O[C@H](CO)[C@@H](O)[C@H](O)[C@H]3O)C(C)(C)[C@@]2(O)[C@H](O)C[C@]23C[C@@](C)(O)[C@H](CC[C@@H]12)[C@H]3O, which inhibition [5] is on record?
Its inhibition is “inactive”.

Which inhibition [5] does the source give for CC1(C)[C@@H](O[C@@H]2O[C@H](CO)[C@@H](O)[C@H](O)[C@H]2O)[C@@H](O)[C@@H]2[C@@](C)(O)[C@@H]3CC[C@@H]4C[C@@]3(C[C@@H](O)[C@@]21O)C[C@@]4(C)O here?
The inhibition was “Active”.

What does the source list for CC(C)Cc1ccc(C(C)C(=O)O)cc1 (stereo not drawn)?
Activity [8]: Active; Activity [9]: inactive

For C=C1[C@@H]2[C@H](O)[C@H](O[C@@H]3O[C@H](CO)[C@@H](O)[C@H](O)[C@H]3O)C(C)(C)[C@@]2(O)[C@H](O)C[C@]23C[C@@](C)(O)[C@H](CC[C@@H]12)[C@H]3O, which inhibition [5] is on record?
Its inhibition is “inactive”.

For C=C1C[C@@]23C[C@@H](O)[C@@]4(O)[C@H](C(=C)[C@@H]2CC[C@@H]1[C@H]3O)[C@@H](O)[C@H](O)C4(C)C, which inhibition [5] is on record?
Its inhibition is “inactive”.

What does the source list for CC1(C)[C@H]2O[C@H]2[C@H]2[C@](C)(O)[C@@H]3CC[C@@H]4[C@@H](O)[C@@]3(C[C@@H](O)[C@@]21O)C[C@@]4(C)O?
Activity [10]: Dose-dependent effect; inhibition [11]: Active; Activity [12]: Dose-dependent effect; inhibition [1]: Dose-dependent effect; ED50 [1]: 0.0469 mg/kg; Activity [13]: Dose-dependent effect; LD50 [14]: 0.271 mg/kg; fold change (FC) [15]: 100; selectivity ratio [16]: 5.8; Activity [17]: Active; inhibition in vivo at 0.08 mg/kg [6]: 73.7%

Which inhibition [5] does the source give for CC1(C)[C@@H](O[C@@H]2O[C@H](CO)[C@@H](O)[C@H](O)[C@H]2O)[C@H](O)[C@H]2[C@](C)(O)[C@@H]3CC[C@@H]4[C@@H](O)[C@@]3(C[C@@H](O)[C@@]21O)C[C@@]4(C)O here?
Its inhibition is “Active”.

For CC1(C)[C@@H](O)[C@H](O)[C@H]2[C@](C)(O)[C@@H]3CC[C@@H]4[C@@H](O)[C@@]3(C[C@@H](O)[C@@]21O)C[C@@]4(C)O, which Activity [10] is on record?
Its Activity is “Dose-dependent effect”.

And the inhibition [11]?
The inhibition was “Active”.

What about the Activity [12] of the same compound?
Its Activity is “Dose-dependent effect”.

And the inhibition [1]?
Its inhibition is “Dose-dependent effect”.

What about the ED50 [1] of the same compound?
Its ED50 is 0.0727 mg/kg.

What about the Activity [18] of the same compound?
The Activity was “inactive”.

And the Activity [13]?
The Activity was “Dose-dependent effect”.

And the LD50 [14]?
Its LD50 is 1.791 mg/kg.

And the “fold change (FC)” value [15]?
The value was 100.

And the selectivity ratio [16]?
The selectivity ratio was 24.6.

What about the inhibition in vivo at 0.08 mg/kg [6] of the same compound?
Its inhibition in vivo at 0.08 mg/kg is 64.2%.

For C=C1[C@@H]2[C@@H](O)[C@H](O)C(C)(C)[C@@]2(O)[C@H](O)C[C@]23C[C@@](C)(O)[C@H](CC[C@@H]12)[C@H]3O, which inhibition [5] is on record?
Its inhibition is “inactive”.
